In ChEMBL document CHEMBL1275524, “Activities of antifungal agents against yeasts and filamentous fungi: assessment according to the methodology of the European Committee on Antimicrobial Susceptibility Testing” (2008):
≈ marks a conversion by molar mass, not a printed value.

Experiments:
Format in all cases: functional
[1] = test system: Talaromyces marneffei; experiment: Antifungal activity against Penicillium marneffei by EUCAST method
[2] = test system: Meyerozyma guilliermondii; experiment: Antifungal activity against Candida guilliermondii
Outline: (§1)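 Broth microdilution in flat-bottom plates in RPMI 1640 with 2% glucose; inoculum 0.5 × 105 to 2.5 × 10^5 CFU/ml. MICs were read spectrophotometrically at 24 h. AMB endpoint: ≥90% growth reduction vs drug-free control well. Azole and CPF endpoint: 50% reduction in optical density. MFC was taken as the lowest concentration giving 99% killing.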

[3] = test system: Pichia kudriavzevii; experiment: Antifungal activity against Candida krusei
Outline: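 EUCAST broth microdilution for yeasts in flat-bottom plates, RPMI 1640 with 2% glucose, inoculum 0.5 × 105 to 2.5 × 10^5 CFU/ml. […] MFC is the lowest concentration giving 99% killing.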

[4] = test system: Aspergillus flavus; experiment: Antifungal activity against Aspergillus flavus
[5] = Antifungal activity against Rhizopus microsporus var. oligosporus by EUCAST method
Outline: (§2)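 Broth microdilution following the EUCAST reference procedure for spore-forming moulds, in flat-bottom plates with RPMI 1640 plus 2% glucose. Inoculum was 2 × 10^5 to 5 × 10^5 CFU/ml. MICs were read visually at 24 and 48 h as 100% growth reduction versus a drug-free control for polyenes and azoles. MEC was used for caspofungin. Tests were run in duplicate and repeated twice.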

[6] = Antifungal activity against Rhinocladiella aquaspersa
Outline: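 Dematiaceous fungi were tested by the EUCAST spore-forming mold reference procedure: flat-bottom microdilution plates, RPMI 1640 plus 2% glucose, inoculum 2 × 105 to 5 × 10^5 CFU/ml. Endpoints were read visually at 24 and 48 h. Polyenes and azoles: 100% growth reduction vs drug-free control. CPF: minimum effective concentration. Run in duplicate and repeated twice.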

[7] = test system: Aspergillus flavus; experiment: Antifungal activity against Aspergillus flavus by EUCAST method
[8] = test system: Cunninghamella; experiment: Antifungal activity against Cunninghamella species
[9] = test system: Rhizopus arrhizus; experiment: Antifungal activity against Rhizopus oryzae; outline: as §2
[10] = test system: Trichosporon inkin; experiment: Antifungal activity against Trichosporon inkin
Outline: (§3)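 Nonfermentative yeasts were tested by the EUCAST microdilution recommendations with one change: plates were sealed and agitated at 350 rpm and 30°C for 48 h.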

[11] = test system: Aspergillus niger; experiment: Antifungal activity against Aspergillus niger by EUCAST method
[12] = Antifungal activity against Cryptococcus neoformans var. neoformans by EUCAST method; settings: Cryptococcus deneoformans
Outline: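 EUCAST yeast microdilution, modified for nonfermentative yeasts: plates were sealed and agitated at 350 rpm and 30°C for 48 h.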

[13] = test system: Nakaseomyces glabratus; experiment: Antifungal activity against Candida glabrata; outline: as §1
[14] = test system: Trichosporon asahii; experiment: Antifungal activity against Trichosporon asahii; outline: as §3
[15] = test system: Curvularia lunata; experiment: Antifungal activity against Curvularia lunata
[16] = test system: Rhizomucor; experiment: Antifungal activity against Rhizomucor species
[17] = test system: Rhizopus arrhizus; experiment: Antifungal activity against Rhizopus oryzae by EUCAST method; outline: as §2
[18] = test system: Cunninghamella; experiment: Antifungal activity against Cunninghamella species by EUCAST method
[19] = test system: Geotrichum candidum; experiment: Antifungal activity against Geotrichum candidum
[20] = test system: Fusarium solani; experiment: Antifungal activity against Fusarium solani by EUCAST method
[21] = test system: Sporothrix schenckii; experiment: Antifungal activity against Sporothrix schenckii by EUCAST method; outline: as §2
[22] = test system: Candida tropicalis; experiment: Antifungal activity against Candida tropicalis by EUCAST method; outline: as §1
[23] = test system: Scedosporium apiospermum; experiment: Antifungal activity against Scedosporium apiospermum by EUCAST method; outline: as §2
[24] = test system: Clavispora lusitaniae; experiment: Antifungal activity against Candida lusitaniae by EUCAST method; outline: as §1
[25] = test system: Aspergillus niger; experiment: Antifungal activity against Aspergillus niger
[26] = test system: Candida tropicalis; experiment: Antifungal activity against Candida tropicalis; outline: as §1
[27] = Antifungal activity against Rhizopus microsporus var. oligosporus; outline: as §2
[28] = test system: Candida parapsilosis; experiment: Antifungal activity against Candida parapsilosis; settings: Lodderomyces parapsilosis; outline: as §1
[29] = test system: Trichosporon asahii; experiment: Antifungal activity against Trichosporon asahii by EUCAST method; outline: as §3
[30] = test system: Lomentospora prolificans; experiment: Antifungal activity against Scedosporium prolificans; outline: as §2
[31] = test system: Lichtheimia corymbifera; experiment: Antifungal activity against Absidia corymbifera
[32] = test system: Absidia; experiment: Antifungal activity against Absidia species by EUCAST method
[33] = test system: Saccharomyces cerevisiae; experiment: Antifungal activity against Saccharomyces cerevisiae
Outline: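 Broth microdilution following EUCAST for fermentative yeasts, in flat-bottom plates with RPMI 1640 plus 2% glucose. Inoculum was 0.5 × 10^5 to 2.5 × 10^5 CFU/ml. End points were read spectrophotometrically at 24 h: ≥90% growth reduction versus a drug-free control for amphotericin B, and 50% OD reduction for azoles and caspofungin. MFC was the lowest concentration giving 99% killing.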

[34] = test system: Rhizopus; experiment: Antifungal activity against Rhizopus species by EUCAST method; outline: as §2
[35] = test system: Mucor hiemalis; experiment: Antifungal activity against Mucor hiemalis by EUCAST method
[36] = test system: Lichtheimia corymbifera; experiment: Antifungal activity against Absidia corymbifera by EUCAST method

MIC [1]: 1.5 µg/mL (≈ 1.62 µM)
MIC [5]: 1 µg/mL (≈ 1.08 µM)
MIC [7]: 1.51 µg/mL (≈ 1.63 µM)
MIC [11]: 1 µg/mL (≈ 1.08 µM)
MIC [12]: 0.75 µg/mL (≈ 0.812 µM)
MIC [17]: 3 µg/mL (≈ 3.25 µM)
MIC [18]: 2.25 µg/mL (≈ 2.43 µM)
MIC [20]: 1 µg/mL (≈ 1.08 µM)
MIC [21]: 2.5 µg/mL (≈ 2.71 µM)
MIC [22]: 0.38 µg/mL (≈ 0.411 µM)
MIC [23]: 2.66 µg/mL (≈ 2.88 µM)
MIC [24]: 1.16 µg/mL (≈ 1.26 µM)
MIC [29]: 1.5 µg/mL (≈ 1.62 µM)
MIC [32]: 0.8 µg/mL (≈ 0.866 µM)
MIC [34]: 2.08 µg/mL (≈ 2.25 µM)
MIC [35]: 0.86 µg/mL (≈ 0.931 µM)
MIC [36]: 1 µg/mL (≈ 1.08 µM)
Structure (SMILES): C[C@@H]1[C@H](O)[C@@H](C)/C=C/C=C/C=C/C=C/C=C/C=C/C=C/[C@H](O[C@@H]2O[C@H](C)[C@@H](O)[C@H](N)[C@@H]2O)C[C@@H]2O[C@](O)(C[C@@H](O)C[C@@H](O)[C@H](O)CC[C@@H](O)C[C@@H](O)CC(=O)O[C@H]1C)C[C@H](O)[C@H]2C(=O)O [AMPHOTERICIN B]
MFC [2]: 2 µg/mL (≈ 2.16 µM)
MFC [3]: 0.5 µg/mL (≈ 0.541 µM)
MFC [4]: > 4 µg/mL
MFC [6]: 1 µg/mL (≈ 1.08 µM)
MFC [8]: > 8 µg/mL
MFC [9]: 4 µg/mL (≈ 4.33 µM)
MFC [10]: 1 µg/mL (≈ 1.08 µM)
MFC [13]: 0.5 µg/mL (≈ 0.541 µM)
MFC [14]: 4 µg/mL (≈ 4.33 µM)
MFC [15]: 1 µg/mL (≈ 1.08 µM)
MFC [16]: 1 µg/mL (≈ 1.08 µM)
MFC [19]: > 4 µg/mL
MFC [25]: > 4 µg/mL
MFC [26]: 0.5 µg/mL (≈ 0.541 µM)
MFC [27]: 4 µg/mL (≈ 4.33 µM)
MFC [28]: 4 µg/mL (≈ 4.33 µM)
MFC [30]: > 8 µg/mL
MFC [31]: 1 µg/mL (≈ 1.08 µM)
MFC [33]: > 4 µg/mL
